# Screens deposited in PubChem BioAssay by several laboratories.
# The list is not random: actives were taken first. Their share in the collection is about 2.4%.
# SR-BI uptake up: SR-BI HDL lipid transfer activation; CHO ldlA[mSR-BI] cells, DiI-HDL uptake fluorescence, 3 h; 100 = double the neutral-control signal; actives 0.096% (n = 320,000); activation, % at 12.5 µM; AID 504775;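 active means mean replicate activation of at least 60% and every replicate at or above 60%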;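 further: 0% = median plate neutral-control signal and 100% = twice that signal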
#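 System: LDL receptor-deficient CHO ldlA cells overexpressing murine SR-BI | Timing: 3 h uptake period with compound, 37 °C | Medium: HEPES-buffered (25 mM, pH 7.4) F12 plus 0.5% BSA | Dosing: Single-point compound dose | Signal: Bottom-read fluorescence, 550/595 nm | Read-out: Retained DiI signal reflecting DiI-HDL uptake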
# beta cell repl: induces beta-cell replication in MIN6 cells. MIN6 cells proliferation, ATPlite luminescence, 48 h; cells starved in 0.2% serum; 100% = growth in 10% serum. proliferation, % at 10 µM. actives 0.29% (n = 330,000). AID 2380;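 active means compounds whose signal lies at least 3.5 SD above the mean of all wells on their plate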;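 further: 0% = DMSO-treated cells in low-serum medium and 100% = 10% serum control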
# Calb FLC: affects C. albicans growth with fluconazole; growth inhibition, % (concentration not given with the values); C. albicans CaCi-2 + fluconazole, Alamar Blue growth, 48 h; actives 0.57% (n = 300,000);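 active means growth inhibition above about 58% in most replicates, limit read from the data, passing the limit was not always enough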;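 further: all wells also contain fluconazole at 8 µg/ml as a sub-toxic cotreatment; 0% = median of DMSO wells and 100% = median of geldanamycin control wells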
# Insulin prom up: MIN6 insulin promoter up-regulation | MIN6 insulin promoter-GFP reporter, high-content imaging; active compounds read high | actives 0.3% (n = 190,000) | z-score at 5 µM;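 active means z-score above 3 at 5 µM with at least 500 cells counted in the well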
# SR-BI DiI inh: inhibitors of mouse SR-BI mediated HDL lipid uptake; AID 488896; ldlA[mSR-BI] CHO cells, DiI-HDL uptake fluorescence, 3 h; actives 0.96% (n = 320,000); inhibition, % at 12.5 µM;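 active means mean replicate inhibition of at least 70% and a set share of replicates each scoring 70 or more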;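 further: 0% = median of neutral control wells and 100% = median of positive control wells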
# Target sequence (Q61009 whole entry, looked up): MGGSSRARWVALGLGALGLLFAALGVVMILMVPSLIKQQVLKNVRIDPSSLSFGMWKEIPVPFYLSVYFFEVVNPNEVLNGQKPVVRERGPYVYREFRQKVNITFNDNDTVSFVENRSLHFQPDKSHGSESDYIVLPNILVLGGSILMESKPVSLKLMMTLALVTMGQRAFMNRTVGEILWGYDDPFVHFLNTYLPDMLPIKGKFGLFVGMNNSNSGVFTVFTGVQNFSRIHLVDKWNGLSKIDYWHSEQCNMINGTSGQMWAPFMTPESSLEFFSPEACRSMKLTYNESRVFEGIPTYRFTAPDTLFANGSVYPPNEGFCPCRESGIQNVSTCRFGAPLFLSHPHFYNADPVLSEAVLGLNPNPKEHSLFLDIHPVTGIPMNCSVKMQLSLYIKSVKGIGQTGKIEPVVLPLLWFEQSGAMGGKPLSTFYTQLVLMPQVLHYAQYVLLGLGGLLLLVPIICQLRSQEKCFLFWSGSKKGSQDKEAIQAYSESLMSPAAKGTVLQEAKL
# HTR2A ag: activates the mouse 5-HT2A serotonin receptor | P35363 | CHO-K1 mHTR2A beta-arrestin complementation, luminescence; percent of 30 µM serotonin response | activation, % at 7.6 µM | actives 0.66% (n = 360,000);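 active means activation above a run cutoff, the mean activation of all tested compounds plus 3 SD, cut at about 14% in these data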;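 further: 0% = plate median of compound wells and 100% = 30 µM serotonin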
# Starred values were filed as active, the others as inactive; i = inactive; . = no result given.
SMILES,SR-BI uptake up,beta cell repl,Calb FLC,Insulin prom up,SR-BI DiI inh,HTR2A ag
CN(CC(=O)Nc1cccc(F)c1)C(=O)C1CCC(C(=O)N(C)CC(=O)Nc2cccc(F)c2)CC1 (configuration not stated),-21.1,.,.,.,21.1,-2.5
Nc1[nH]c(C(=O)c2ccccc2)c(-c2ccncc2)c1C(=O)NCCc1c[nH]c2ccccc12,.,.,.,.,.,-3.2
C(=N\NC1=Nc2cccc3cccc1c23)/c1ccccn1,-47.7,.,94.0*,-1.5,47.7,-1.4
COc1ccc(S(=O)(=O)N2CCC(C)CC2)cc1OC,-76.3,-1.5,0.9,.,76.3*,-2.7
O=C(O)c1cc(-c2ccc(O)cc2)on1,-12.4,-3.3,100.5*,-0.17,12.4,-1.8
C#CCOCC1CNC(=S)O1 (configuration not stated),.,.,.,.,.,-1.8
Cc1cccc(OCC(=O)Nc2ccc(N3CCCC3)cc2)c1C,-71.2,-3.1,0.3,-0.8,71.2*,-4.4
O=C(Nc1nc2ccc(S(=O)(=O)N3CCCCC3)cc2s1)c1ccncc1,23.4,-2.2,103.1*,1.75,-23.4,3.1
O=[N+]([O-])c1cccc(-c2csc(N/N=C/c3cccc(O)c3)n2)c1,-101.4,-5.5,2.1,-1.32,101.3*,-2.4
NC(COCc1ccccc1)c1csc(Nc2ccc(C(=O)NCCO)cc2)n1 (configuration not stated),.,.,.,.,.,1.2
COc1cc(Cl)cc(/C=C/c2ccc3ccccc3n2)c1OC(C)=O,-80.2,0.0,3.7,.,80.2*,1.2
CC1CCN(Cc2c(C(=O)N/N=C/c3cc(Br)ccc3O)nnn2-c2nonc2N)CC1,-102.6,-3.7,82.4*,.,102.7*,-0.9
O=C(c1ccc(NS(=O)(=O)c2cccc([N+](=O)[O-])c2)cc1)N1CCN(C(=O)c2ccco2)CC1,63.1*,-0.9,.,.,-63.1,-10.4
O=C(Nc1nc2ccc(F)cc2s1)c1cccc(S(=O)(=O)N2CCc3ccccc32)c1,-74.3,0.0,-3.1,-0.22,74.3*,1.9
Oc1ccc(CN2CCC(Cc3ccccc3)CC2)c2cccnc12,.,-4.8,112.3*,-5.12,.,.
C#CCOCCOCCOCCNc1nc(N2CCN(C(=O)[C@H](CC(N)=O)n3cc(C(N)[C@H](C)CC)nn3)CC2)nc(N2CCN(C(=O)[C@H](CC(N)=O)n3cc(C(N)[C@@H](C)CC)nn3)CC2)n1 (some centres not stated),7.6,2.0,.,.,-7.6,-2.8
CCC(CC)=NNc1cccc([N+](=O)[O-])c1,-31.9,0.0,-8.6,1.38,31.9,-1.7
COc1ccc2nc3cc(Cl)ccc3c(Nc3cc(C(C)C)c(O)cc3C)c2c1,-61.8,-6.4,18.9,.,61.8,-14.4
COc1ccccc1NC(=O)Cn1cnc2sc(C(=O)Nc3ccc(OC)c(OC)c3)c(C)c2c1=O,-83.0,-2.4,12.2,.,83.0*,0.2
CC(C)(C)NC(=O)COc1ccc(CNCCc2ccccc2)cc1,7.7,3.4,12.2,0.13,-7.7,-26.0
COC(=O)c1cc(NC(=O)c2cccc(F)c2)cc(C(=O)OC)c1,-78.4,-1.9,-6.7,-0.52,78.4*,5.7
O=C(Nc1ccncc1)c1ccc(Cl)cc1,4.4,-2.1,-0.7,.,-4.4,2.9
Cc1onc(-c2ccccc2)c1C(=O)Nc1nnc(CC(C)(C)C)s1,.,2.1,-2.4,.,.,9.1
COC(=O)[C@@H]1C[C@H]2CC[C@H](O)C[C@H]2N1Cc1ccc(C)s1,60.1*,0.1,-5.9,-0.16,-60.1,-2.6
CCOC(=O)c1ccccc1NC(=O)c1cccc([N+](=O)[O-])c1,-41.5,0.2,107.6*,.,41.5,3.0
SMILES,SR-BI uptake up,beta cell repl,Calb FLC,Insulin prom up,SR-BI DiI inh,HTR2A ag
COc1cc2c(cc1NC(=O)c1ccccc1F)CCCC2,-69.1,0.0,-1.3,-0.42,69.1,3.5
O=[N+]([O-])c1ccc(-c2ccc(S(=O)(=O)N3CCOCC3)cc2)cc1,-80.2,-1.4,-5.7,.,80.2*,-2.2
CCOc1ccccc1C(=O)N/N=C/c1ccoc1,-11.5,1.6,103.7*,.,11.5,-3.2
Cc1ccc([N+](=O)[O-])cc1N=Nc1c(-c2ccc([N+](=O)[O-])cc2)[nH]n(C(N)=S)c1=O,-80.3,.,5.0,-1.32,80.3*,0.9
Brc1cccc(-c2cnco2)c1,-2.1,0.9,10.1,1.36,2.1,6.1
CCCc1cc(-n2ccnc2)n2c(nc3ccccc32)c1C#N,1.2,-3.6,44.3,5.52*,-1.2,-1.9
COc1ccccc1N1CCN(C(=O)c2cc3cc(Cl)ccc3[nH]2)CC1,-1.4,-3.9,114.4*,.,1.4,-0.6
CN(/N=C/c1ccc(O)cc1O)c1nc(-c2ccccc2)cc(-c2ccccc2)n1,-90.3,0.0,18.2,0.69,90.3*,3.1
Brc1ccc2nc(-c3c[nH]c4ccccc34)cn2c1,-84.5,-2.2,18.6,0.47,84.5*,-1.6
CCc1nc2c(OCc3cc(Cl)cc(Cl)c3)cccn2c1N(C)C(=O)c1ccc(OC)cc1,.,.,.,.,.,-5.3
COc1ccccc1/C=N/NC(=O)c1[nH]c(C)c(C(=O)N/N=C/c2ccccc2OC)c1C,-82.6,-1.2,0.2,.,82.6*,4.2
O=C(N/N=C/c1ccc([N+](=O)[O-])o1)c1cn(-c2ccccc2)nc1-c1ccccc1,-83.7,-4.5,10.0,-0.61,83.7*,4.5
CC1=NN(C(N)=S)C(=O)C1N=Nc1cccc(Cl)c1C (configuration not stated),12.3,-2.8,12.0,.,-12.3,1.3
COc1ccc(-c2c(-c3cc(OC)cc(OC)c3)n(C)c3ccc(-c4cnc(OC)nc4)cc23)cc1,-15.7,-4.3,.,.,4.7,3.2
C/C(=N\O)c1cc(Cl)cc(Cl)c1O,21.0,-1.1,76.7*,-1.31,-21.0,-2.8
N#C/C(=C\c1ccc(O)c(O)c1)C(=O)Nc1cccc2ncccc12,-10.2,-1.4,96.8*,.,10.2,-0.2
CCN(CC)c1ccc2nc3ccccc3[n+](CC)c2c1,12.7,-3.7,90.0*,.,-12.7,-3.1
CCn1c(SCC(=O)NC2CCCC2)nnc1-c1cccnc1,11.4,-5.0,8.3,.,-11.4,-0.4
CCc1cc(C(=O)NC2CCCc3c2cnn3-c2cccc(C)c2C)n(C)n1 (configuration not stated),.,-7.0,90.8*,.,.,.
OC1C2COC(O2)C2OC(c3ccccc3)OC12 (configuration not stated),.,.,.,.,.,0.7
O=C(C1CC(=O)N(c2ccc3c(c2)OCCO3)C1)N1CCCC(C(F)(F)F)C1 (configuration not stated),-2.3,-2.0,0.5,.,2.3,-0.3
CCc1nnc(NC(=O)c2ccc(S(=O)(=O)N(C)Cc3ccccc3)cc2)o1,6.5,-4.7,0.2,.,-6.5,3.8
O=[N+]([O-])c1cc(S(=O)(=O)Nc2ccc(Cl)cc2)ccc1N/N=C/c1ccncc1,-72.2,-0.8,0.6,-0.03,72.2*,-0.3
